{"source": "ChEMBL document CHEMBL1143175", "about": "“Inactivation of human neutrophil elastase by 1,2,5-thiadiazolidin-3-one 1,1 dioxide-based sulfonamides” (Bioorg Med Chem, 2008)", "key": {"[1]": {"target": "T1, Cathepsin G (Homo sapiens) (UniProt P08311)", "T1 sequence (whole entry)": "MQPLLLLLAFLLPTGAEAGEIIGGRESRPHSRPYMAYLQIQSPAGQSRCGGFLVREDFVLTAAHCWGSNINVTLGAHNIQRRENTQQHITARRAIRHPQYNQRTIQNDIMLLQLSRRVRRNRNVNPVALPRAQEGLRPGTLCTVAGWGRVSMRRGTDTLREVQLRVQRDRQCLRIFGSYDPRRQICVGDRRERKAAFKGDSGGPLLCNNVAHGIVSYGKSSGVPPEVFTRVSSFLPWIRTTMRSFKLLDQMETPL", "assay": "Ratio of Kinact to KI for human cathepsin G", "summary_of_the_method": "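Neutrophil cathepsin G incubated with inhibitor at an [I]/[E] ratio of 250 for 30 min. Substrate N-succinyl-Ala-Ala-Pro-Phe p-nitroanilide (85 mM stock in DMSO) then added, and absorbance monitored at 410 nm for 10 min.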"}, "[2]": {"target": "T2, Myeloblastin (Homo sapiens) (UniProt P24158)", "T2 sequence (whole entry)": "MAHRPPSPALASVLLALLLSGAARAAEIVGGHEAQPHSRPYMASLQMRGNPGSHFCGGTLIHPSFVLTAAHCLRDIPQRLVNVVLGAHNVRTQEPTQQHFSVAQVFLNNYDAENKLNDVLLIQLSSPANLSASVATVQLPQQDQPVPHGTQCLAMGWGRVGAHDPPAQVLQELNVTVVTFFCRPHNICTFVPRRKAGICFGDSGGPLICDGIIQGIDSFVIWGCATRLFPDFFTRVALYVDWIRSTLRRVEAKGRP", "assay": "Ratio of Kinact to KI for human PR3", "summary_of_the_method": "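Human proteinase 3 (34.5 nM final) with inhibitor (8.6 µM final) and Boc-Ala-Ala-NVa-SBzl plus 5,5′-dithio-bis(2-nitrobenzoic acid) in 0.1 M HEPES/0.5 M NaCl, pH 7.25. Absorbance change monitored at 410 nm for 2 min; inhibitor:enzyme ratio 250.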"}, "[3]": {"species": "Bos taurus", "assay": "Inhibition of bovine trypsin", "details": "TDE = time-dependent effect", "summary_of_the_method": "(§1)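 Incubation method: bovine trypsin (5 µM final) incubated with excess inhibitor (0.125 mM final) in 0.025 M phosphate/0.1 M NaCl, pH 7.51, 1% DMSO, in a constant temperature bath. Aliquots taken over time, residual activity read with N-p-tosyl-Gly-Pro-Lys p-nitroanilide at 410 nm for 60 s. kobs from ln(v/v0) versus time, mean of two determinations, reported as kobs/[I].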"}, "[4]": {"species": "Bos taurus", "assay": "Ratio of Kobs to [I] for bovine trypsin", "summary_of_the_method": "as §1"}, "[5]": {"target": "T3, Neutrophil elastase (Homo sapiens) (UniProt P08246)", "T3 sequence (whole entry)": "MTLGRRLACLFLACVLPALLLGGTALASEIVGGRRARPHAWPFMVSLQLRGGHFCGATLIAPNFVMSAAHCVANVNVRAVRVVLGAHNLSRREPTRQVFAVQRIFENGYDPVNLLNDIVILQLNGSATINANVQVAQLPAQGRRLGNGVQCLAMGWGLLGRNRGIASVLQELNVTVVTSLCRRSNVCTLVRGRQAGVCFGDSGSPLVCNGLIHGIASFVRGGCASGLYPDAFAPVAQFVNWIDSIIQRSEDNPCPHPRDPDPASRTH", "assay": "Inhibition of human neutrophil elastase", "details": "TDE = time-dependent effect", "summary_of_the_method": "(§2)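 Human neutrophil elastase, progress curve method: 10 nM enzyme added to inhibitor plus 105 µM MeOSuc-Ala-Ala-Pro-Val p-nitroanilide in 0.1 M HEPES/0.5 M NaCl, pH 7.25, 2.5% DMSO. Absorbance followed at 410 nm for 10 min and fitted to the progress curve equation. Apparent second-order constants kinact/KI determined in duplicate.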"}, "[6]": {"target": "T3, Neutrophil elastase (Homo sapiens)", "assay": "Ratio of Kinact to KI for human neutrophil elastase", "summary_of_the_method": "as §2"}}, "note": "Activity calls are given as the source filed them. No cut-off for these calls is given here."}
{"smiles": "CCCC1C(=O)N(CS(=O)(=O)N[C@@H](COCc2ccccc2)C(=O)OC)S(=O)(=O)N1C", "note": "(some centres undefined)", "values": [{"measurement": "Activity", "setting": "[1]", "value": "inactive"}, {"measurement": "Activity", "setting": "[2]", "value": "inactive"}, {"measurement": "Activity", "setting": "[3]", "value": "tde"}, {"measurement": "Ratio", "setting": "[4]", "value": 60}, {"measurement": "Activity", "setting": "[5]", "value": "tde"}, {"measurement": "Ratio", "setting": "[6]", "value": 16900, "unit": "M⁻¹ s⁻¹"}]}
{"smiles": "CCCC1C(=O)N(CS(=O)(=O)N[C@@H](C)C(=O)OC)S(=O)(=O)N1C", "note": "(some centres undefined)", "values": [{"measurement": "Activity", "setting": "[1]", "value": "inactive"}, {"measurement": "Activity", "setting": "[2]", "value": "inactive"}, {"measurement": "Activity", "setting": "[3]", "value": "tde"}, {"measurement": "Activity", "setting": "[5]", "value": "tde"}, {"measurement": "Ratio", "setting": "[6]", "value": 1050, "unit": "M⁻¹ s⁻¹"}]}
{"smiles": "CCCC1C(=O)N(CS(=O)(=O)N[C@@H](CCC)C(=O)OC)S(=O)(=O)N1C", "note": "(some centres undefined)", "values": [{"measurement": "Activity", "setting": "[1]", "value": "inactive"}, {"measurement": "Activity", "setting": "[2]", "value": "inactive"}, {"measurement": "Activity", "setting": "[3]", "value": "tde"}, {"measurement": "Ratio", "setting": "[4]", "value": 19}, {"measurement": "Activity", "setting": "[5]", "value": "tde"}, {"measurement": "Ratio", "setting": "[6]", "value": 34600, "unit": "M⁻¹ s⁻¹"}]}
{"smiles": "CCCC1C(=O)N(CS(=O)(=O)N[C@@H](Cc2ccccc2)C(=O)OC)S(=O)(=O)N1C", "note": "(some centres undefined)", "values": [{"measurement": "Activity", "setting": "[1]", "value": "inactive"}, {"measurement": "Activity", "setting": "[2]", "value": "inactive"}, {"measurement": "Activity", "setting": "[3]", "value": "tde"}, {"measurement": "Ratio", "setting": "[4]", "value": 50}, {"measurement": "Activity", "setting": "[5]", "value": "tde"}, {"measurement": "Ratio", "setting": "[6]", "value": 41800, "unit": "M⁻¹ s⁻¹"}]}
{"smiles": "CCCC1C(=O)N(CS(=O)(=O)N[C@@H](CO)C(=O)OC)S(=O)(=O)N1C", "note": "(some centres undefined)", "values": [{"measurement": "Activity", "setting": "[1]", "value": "inactive"}, {"measurement": "Activity", "setting": "[2]", "value": "inactive"}, {"measurement": "Activity", "setting": "[3]", "value": "tde"}, {"measurement": "Ratio", "setting": "[4]", "value": 12}, {"measurement": "Activity", "setting": "[5]", "value": "tde"}, {"measurement": "Ratio", "setting": "[6]", "value": 1100, "unit": "M⁻¹ s⁻¹"}]}
{"smiles": "CCCC1C(=O)N(CS(=O)(=O)N[C@@H](CCCCN)C(=O)OC)S(=O)(=O)N1C", "note": "(some centres undefined)", "values": [{"measurement": "Activity", "setting": "[1]", "value": "inactive"}, {"measurement": "Activity", "setting": "[2]", "value": "inactive"}, {"measurement": "Activity", "setting": "[3]", "value": "tde"}, {"measurement": "Activity", "setting": "[5]", "value": "tde"}, {"measurement": "Ratio", "setting": "[6]", "value": 12900, "unit": "M⁻¹ s⁻¹"}]}
{"smiles": "CCCC1C(=O)N(CS(=O)(=O)N[C@H](Cc2ccccc2)C(=O)OC)S(=O)(=O)N1C", "note": "(some centres undefined)", "values": [{"measurement": "Activity", "setting": "[1]", "value": "inactive"}, {"measurement": "Activity", "setting": "[2]", "value": "inactive"}, {"measurement": "Activity", "setting": "[3]", "value": "tde"}, {"measurement": "Activity", "setting": "[5]", "value": "tde"}, {"measurement": "Ratio", "setting": "[6]", "value": 9760, "unit": "M⁻¹ s⁻¹"}]}
{"smiles": "CCCC1C(=O)N(CS(=O)(=O)N[C@@H](CCCCNC(=O)OCc2ccccc2)C(=O)OC)S(=O)(=O)N1C", "note": "(some centres undefined)", "values": [{"measurement": "Activity", "setting": "[1]", "value": "inactive"}, {"measurement": "Activity", "setting": "[2]", "value": "inactive"}, {"measurement": "Activity", "setting": "[3]", "value": "tde"}, {"measurement": "Activity", "setting": "[5]", "value": "tde"}, {"measurement": "Ratio", "setting": "[6]", "value": 6900, "unit": "M⁻¹ s⁻¹"}]}
